In series [1] the test system is Vero. The series is described as follows: Cytotoxicity against African green monkey Vero cells assessed as decrease in cell viability at 80 uM after 2 days by MTT assay. The class given is cell-based. As to conditions: chlorocebus sabaeus, 48 h.
Series [2] deals with Porcine epidemic diarrhea virus. Kind of series: Antiviral activity against Porcine epidemic diarrhea virus infected in African green monkey Vero cells assessed as inhibition of virus-induced cytopathic effect at 40 uM after 3 days. The format is functional. An outline of the steps: (§1)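 Vero cells were inoculated with PEDV for 2 h, then treated with compound and incubated 3 days, with CPE inhibition as read-out. Screening was at 40 or 50 μM for non-cytotoxic compounds and at 20 μM for cytotoxic ones; the dose-response covered 20–90 μM. Azauridin was the positive control; mean ± SD, n = 3, versus virus-injected control.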

The test system of series [3] is Vero. The series is described as follows: Cytotoxicity against African green monkey Vero cells assessed as decrease in cell viability at 20 to 70 uM after 2 days by MTT assay. The class given is cell-based. The note with it: chlorocebus sabaeus, 48 h.
Series [4] has as its system Vero. The series is described as follows: Cytotoxicity against African green monkey Vero cells assessed as decrease in cell viability at 70 uM after 2 days by MTT assay. The format is cell-based. As to conditions: chlorocebus sabaeus, 48 h.
For series [5], the system named is Vero. The series is described as follows: Cytotoxicity against African green monkey Vero cells assessed as decrease in cell viability at 20 to 80 uM after 2 days by MTT assay. The format is cell-based. The note with it: chlorocebus sabaeus, 48 h.
In series [6] the test system is Vero. The series is described as follows: Cytotoxicity against African green monkey Vero cells assessed as decrease in cell viability at 90 uM after 2 days by MTT assay. The format is cell-based. The note with it: chlorocebus sabaeus, 48 h.
Series [7] deals with Porcine epidemic diarrhea virus. The series is described as follows: Antiviral activity against Porcine epidemic diarrhea virus infected in African green monkey Vero cells assessed as inhibition of virus-induced cytopathic effect after 3 days. The class given is functional. The procedure, abridged: as §1
The test system is the same in series [8]. The series is described as follows: Antiviral activity against Porcine epidemic diarrhea virus infected in African green monkey Vero cells assessed as inhibition of virus-induced cytopathic effect at 20 to 80 uM after 3 days. The format is functional.
The test system is the same in series [9]. Kind of series: Antiviral activity against Porcine epidemic diarrhea virus infected in African green monkey Vero cells assessed as decrease in nucleocapsid expression levels at 40 uM after 24 hrs by Western blot analysis. The class given is functional. An outline of the steps: (§2)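 Vero cells inoculated with PEDV, then incubated with or without compound (40 or 45 μM, or 10, 20, 40, 80 μM) for 24 h. Cells lysed and probed by Western blot with anti-nucleocapsid and anti-spike antibodies. Azauridin was the positive control. Values are relative to virus-infected control, mean ± SD (n = 3).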

Series [10] has the same test system. Kind of series: Antiviral activity against Porcine epidemic diarrhea virus infected in African green monkey Vero cells assessed as decrease in spike protein synthesis levels after 24 hrs by DAPI staining-based fluorescence microscopy. The format is functional. The procedure, abridged:
(§3)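 Virus-injected Vero cells were incubated 24 h with compound at 80, 40 or 20 μM, or with azauridin (20 μM) as positive control. Cells were then fixed, permeabilized and stained with monoclonal antibody against spike (or nucleocapsid) protein for immunofluorescence, alongside noninjected cells.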

The test system is the same in series [11]. The series is described as follows: Antiviral activity against Porcine epidemic diarrhea virus infected in African green monkey Vero cells assessed as decrease in spike protein synthesis at 20 to 80 uM after 24 hrs by DAPI staining-based fluorescence microscopy. The format is functional. An outline of the steps: as §3
The test system is the same in series [12]. The series is described as follows: Antiviral activity against Porcine epidemic diarrhea virus infected in African green monkey Vero cells assessed as decrease in spike protein expression levels at 10 to 80 uM after 24 hrs by Western blot analysis. The class given is functional. The procedure, abridged:
(§4)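 PEDV-infected Vero cells were incubated with or without compound for 24 h; single-compound tests were at 40 or 45 μM, and a dose series at 80, 40, 20 and 10 μM. Cells were lysed and blotted with nucleocapsid and spike antibodies. Azauridin was the positive control; mean ± SD, n = 3, versus virus-injected control.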

The test system is the same in series [13]. Kind of series: Antiviral activity against Porcine epidemic diarrhea virus infected in African green monkey Vero cells assessed as decrease in spike expression levels at 40 uM after 24 hrs by Western blot analysis. The class given is functional. An outline of the steps:
as §4

Series [14] shares this test system. The series is described as follows: Antiviral activity against Porcine epidemic diarrhea virus infected in African green monkey Vero cells assessed as decrease in nucleocapsid expression levels after 24 hrs by Western blot analysis. The format is functional. The procedure, abridged: as §2
The test system is the same in series [15]. The series is described as follows: Antiviral activity against Porcine epidemic diarrhea virus infected in African green monkey Vero cells assessed as decrease in nucleocapsid synthesis after 24 hrs by DAPI staining-based fluorescence microscopy. The class given is functional. An outline of the steps:
(§5)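 PEDV-infected Vero cells co-incubated with compound at 20, 40 or 80 μM for 24 h, with azauridin 20 μM as positive control. Cells fixed, permeabilized and stained with monoclonal antibody to nucleocapsid or spike. Antigen-expressing cells were scored by immunofluorescence and compared with uninfected and virus-infected controls.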

Series [16] has the same test system. The series is described as follows: Antiviral activity against Porcine epidemic diarrhea virus infected in African green monkey Vero cells assessed as decrease in nucleocapsid expression levels at 10 to 80 uM after 24 hrs by Western blot analysis. The format is functional. The procedure, abridged: as §2
The test system is the same in series [17]. The series is described as follows: Antiviral activity against Porcine epidemic diarrhea virus infected in African green monkey Vero cells assessed as decrease in nucleocapsid synthesis at 20 to 80 uM after 24 hrs by DAPI staining-based fluorescence microscopy. The class given is functional. An outline of the steps:
as §5

The test system is the same in series [18]. The series is described as follows: Antiviral activity against Porcine epidemic diarrhea virus infected in African green monkey Vero cells assessed as decrease in spike protein expression levels after 24 hrs by Western blot analysis. The format is functional. The procedure, abridged:
as §4

The test system is the same in series [19]. Kind of series: Antiviral activity against Porcine epidemic diarrhea virus infected in African green monkey Vero cells assessed as inhibition of virus-induced cytopathic effect at 20 to 90 uM after 3 days. The class given is functional. The procedure, abridged: as §1
For series [20] the test system is unchanged. Kind of series: Antiviral activity against Porcine epidemic diarrhea virus infected in African green monkey Vero cells assessed as decrease in spike protein expression levels at 45 uM after 24 hrs by Western blot analysis. The format is functional. The procedure, abridged:
as §4

For series [21] the test system is unchanged. Kind of series: Antiviral activity against Porcine epidemic diarrhea virus infected in African green monkey Vero cells assessed as decrease in nucleocapsid expression levels at 45 uM after 24 hrs by Western blot analysis. The format is functional. The procedure, abridged: as §2
Series [22] has the same test system. The series is described as follows: Antiviral activity against Porcine epidemic diarrhea virus infected in African green monkey Vero cells assessed as inhibition of virus-induced cytopathic effect at 20 uM after 3 days. The class given is functional. An outline of the steps: as §1

Molecules are shown by their SMILES. Active and inactive are the calls of the source. The calls are words filed in the database; no cut-off is given here.

Consider `C=C(C)[C@@H]1CC/C(C)=C\C[C@@H](O)C(=C)[C@@H](O)C1`, for which the Activity result in the series on Vero [1] is “Non-Toxic”. Also, the outcome in series [2] was Active.

Consider `C[C@@H]1CCC(=O)[C@@H]2CC[C@@H](C(C)(C)O)C[C@@]12C`, for which the Activity result with Vero [1] is recorded as “Non-Toxic”. The outcome in series [2] was Active.

Turning to `CC(=O)O[C@H]1CC(C)=C2C(=O)C=C(C)[C@@H]2[C@H]2OC(=O)[C@@H](C)[C@@H]21`, in the series with Vero [3], the Activity entry was “Toxic”.

Take `CC(C)(O)[C@@H]1CC[C@@]2(C)CCC[C@@]3(CO)O[C@@]23[C@@H]1O`: the Activity result with Vero [4] was “Non-Toxic”. For the same molecule, the outcome in series [2] was Active.

As to `C=C(C)[C@H]1CCC(=C)[C@@]2(O)C[C@H](O)C(=C)[C@@H](C1)O2`, in the series on Vero [5], the Activity result was “Toxic”.

Consider `C=C1CC[C@@H]2[C@H]([C@H]3[C@H]1CC[C@]3(C)O)C2(C)C` [SPATHULENOL], for which the Activity entry in the series on Vero [6] is on record as “Non-Toxic”.

On to `C=C(C)[C@@H]1CC[C@@]2(C)[C@H](O)C[C@@H](O)C(=C)[C@@H]2C1`, for which, in the series with Vero [1], the Activity entry was “Non-Toxic”. The outcome in series [2] was Active.

For `C=C1CCC[C@@]2(C)CC[C@@H](C(C)(C)O)[C@@H](O)[C@@]12O`, the Activity entry in the series with Vero [1] is “Non-Toxic”; in series [7], “Dose-dependent effect”; in series [10], “Dose-dependent effect”; in series [14], “Dose-dependent effect”; in [15], “Dose-dependent effect”; in series [18] it was “Dose-dependent effect”. In addition, the result in series [8], in series [9], in series [11], in series [12], in series [13] and in [16] was Active. The outcome in series [17] was Active.

Regarding `C=C1CCC[C@]2(C)CC[C@@H](C(C)(C)O)[C@@H](O)[C@@]12O`, the Activity entry in the series on Vero [1] was “Non-Toxic”. Further, the outcome in [2] was Active.

Consider `C=C1/C=C/[C@H](C(C)C)CCC(=C)[C@H](O)CC1`, for which the result in series [19], in series [20] and in series [21] was Active. The Activity entry was “Dose-dependent effect” in series [7] and “Non-Toxic” in the series with Vero [6].

As for `CC(=O)CC[C@@H]1[C@H]2CCC(=O)[C@@H](C(C)C)[C@@H]12`, the Activity entry with Vero [6] is on record as “Non-Toxic”.

With `C=C1CC[C@@H](O)[C@]2(C)C[C@@H]3[C@@H](C(C)C)[C@@H]3[C@@H]12`, the result in series [19], in series [20] and in series [21] was Active. Besides, the Activity entry in series [7] was “Dose-dependent effect”; in the series on Vero [6], “Non-Toxic”.

On to `CC(C)(O)[C@@H]1C=C2C(CO)=CCC[C@@]2(C)CC1`, for which the Activity entry in the series on Vero [5] is listed as “Toxic”.

Consider `CC(C)(O)[C@@H]1CC[C@@]2(C)CCC[C@]3(CO3)[C@]2(O)[C@@H]1O`, for which, in the series on Vero [4], the Activity result is “Non-Toxic”. In addition, the result in series [2] was Active.

`C=C(C)[C@@H]1CC[C@]2(C)C(=C(C)C(=O)C[C@H]2O)C1` [LIGUCYPERONOL]: the Activity entry with Vero [6] is listed as “Non-Toxic”. Also, the outcome in series [2] was Active.

For the molecule `C=C1CC[C@@H](O)[C@]2(C)CC[C@@H](C(C)C)[C@H](O)[C@@H]12`, in the series on Vero [1], the Activity entry is “Non-Toxic”. For the same molecule, the result in series [2] was Active.

Take `C=C1C(=O)O[C@@H]2[C@H]3C(C)=CC(=O)C3=C(C)C[C@H](O)[C@@H]12`: the result in series [22] was Active. For the same molecule, in the series on Vero [5], the Activity result is recorded as “Toxic”.

On to `CC(=O)O[C@@H]1C=C(C)[C@@]2(O)CC=C(C)[C@H]2[C@@H]2OC(=O)[C@H](C)[C@H]21`, for which, in the series on Vero [3], the Activity entry was “Toxic”.
